Assay results taken from ChEMBL document CHEMBL1138901, “Design, synthesis, and biological evaluation of the combinatorial library with a new spirodiketopiperazine scaffold. Discovery of novel potent and selective low-molecular-weight CCR5 antagonists” (J Med Chem, 2006).
Active and inactive are the calls of the source. No cut-off for these calls is given here.

How the values were obtained:
[1] = target: T1, C-C chemokine receptor type 5 (Homo sapiens, UniProt P51681); test: Inhibition of radio-isotope labeled MIP1-alpha binding to human recombinant CCR5
T1 sequence (P51681 whole entry): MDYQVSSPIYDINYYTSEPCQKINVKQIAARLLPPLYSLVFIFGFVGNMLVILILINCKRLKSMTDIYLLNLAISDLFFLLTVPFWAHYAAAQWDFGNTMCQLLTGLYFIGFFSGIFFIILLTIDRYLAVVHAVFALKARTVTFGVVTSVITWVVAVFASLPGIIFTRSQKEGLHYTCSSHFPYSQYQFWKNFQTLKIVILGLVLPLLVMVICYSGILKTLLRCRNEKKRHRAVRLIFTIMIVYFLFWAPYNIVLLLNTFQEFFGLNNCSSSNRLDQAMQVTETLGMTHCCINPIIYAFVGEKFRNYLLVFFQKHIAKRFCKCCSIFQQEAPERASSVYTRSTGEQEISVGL

[2] = target: T1, C-C chemokine receptor type 5; test: Antagonist activity against human recombinant CCR5 expressed in CHO cells assessed as inhibition of human MIP-1-alpha-stimulated calcium mobilization; type: functional, cell-based
Procedure, shortened: (§1)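 Human chemokine receptor-overexpressing CHO cells were stimulated with the matching human endogenous ligand, and calcium mobilization was read out. Library members were tested at 30 µM. Crude products were dissolved in DMSO as 10 mM stocks and used without further purification.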

[3] = target: T2, C-C chemokine receptor type 2 (Homo sapiens, UniProt P41597); test: Antagonist activity against human recombinant CCR2 expressed in CHO cells assessed as inhibition of human MCP1-stimulated calcium mobilization; type: functional, cell-based; procedure, shortened: as §1
T2 sequence (P41597 whole entry): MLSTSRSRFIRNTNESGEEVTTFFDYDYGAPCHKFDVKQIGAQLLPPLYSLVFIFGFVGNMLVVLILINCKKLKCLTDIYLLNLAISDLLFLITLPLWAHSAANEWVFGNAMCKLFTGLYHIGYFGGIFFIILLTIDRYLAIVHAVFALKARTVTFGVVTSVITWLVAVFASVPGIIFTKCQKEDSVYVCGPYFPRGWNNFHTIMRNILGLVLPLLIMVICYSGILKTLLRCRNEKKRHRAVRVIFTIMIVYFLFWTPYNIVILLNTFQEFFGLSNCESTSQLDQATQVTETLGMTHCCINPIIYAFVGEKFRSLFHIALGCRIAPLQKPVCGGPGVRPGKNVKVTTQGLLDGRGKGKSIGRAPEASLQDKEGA

[4] = target: T3, C-X-C chemokine receptor type 4 (Homo sapiens, UniProt P61073); test: Inhibition of radio-isotope labeled SDF1-alpha binding to human recombinant CXCR4
T3 sequence (P61073 whole entry): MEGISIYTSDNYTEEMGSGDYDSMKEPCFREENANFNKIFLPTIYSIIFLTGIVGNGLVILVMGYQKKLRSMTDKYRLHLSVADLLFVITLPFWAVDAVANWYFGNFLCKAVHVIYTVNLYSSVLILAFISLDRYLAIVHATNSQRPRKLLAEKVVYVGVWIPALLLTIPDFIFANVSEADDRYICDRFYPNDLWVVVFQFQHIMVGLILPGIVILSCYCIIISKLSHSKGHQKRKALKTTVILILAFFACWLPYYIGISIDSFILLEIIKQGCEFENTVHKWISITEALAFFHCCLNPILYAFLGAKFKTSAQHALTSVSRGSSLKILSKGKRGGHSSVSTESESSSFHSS

[5] = target: T2, C-C chemokine receptor type 2; test: Inhibition of radio-isotope labeled MCP1 binding to human recombinant CCR2
[6] = test system: Human immunodeficiency virus 1; test: Antiviral activity against T cell tropic HIV1 X4; type: functional, organism-based
[7] = target: T3, C-X-C chemokine receptor type 4; test: Antagonist activity against human recombinant CXCR4 expressed in CHO cells assessed as inhibition of human SDF1-alpha-stimulated calcium mobilization; type: functional, cell-based; procedure, shortened: as §1
[8] = target: Muscarinic acetylcholine receptor M3 (Homo sapiens, UniProt P20309); test: Binding affinity to muscarinic M3 receptor
Chain of Muscarinic acetylcholine receptor M3 (P20309 whole entry): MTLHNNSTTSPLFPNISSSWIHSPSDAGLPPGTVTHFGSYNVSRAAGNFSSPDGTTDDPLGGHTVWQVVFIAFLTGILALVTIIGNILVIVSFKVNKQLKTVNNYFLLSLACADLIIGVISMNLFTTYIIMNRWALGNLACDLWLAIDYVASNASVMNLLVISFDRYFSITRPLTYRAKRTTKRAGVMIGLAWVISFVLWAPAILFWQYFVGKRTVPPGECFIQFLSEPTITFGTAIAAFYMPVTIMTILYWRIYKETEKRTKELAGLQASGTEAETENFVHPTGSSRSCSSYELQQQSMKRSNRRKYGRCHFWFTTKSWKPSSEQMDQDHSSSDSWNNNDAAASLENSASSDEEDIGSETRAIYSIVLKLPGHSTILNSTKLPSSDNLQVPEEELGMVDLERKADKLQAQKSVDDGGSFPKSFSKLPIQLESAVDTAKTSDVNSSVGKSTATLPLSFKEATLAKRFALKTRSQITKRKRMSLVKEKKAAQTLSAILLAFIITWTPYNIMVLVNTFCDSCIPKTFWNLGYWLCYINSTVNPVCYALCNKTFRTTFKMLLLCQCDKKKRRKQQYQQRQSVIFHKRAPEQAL

[9] = target: Sigma non-opioid intracellular receptor 1 (Homo sapiens, UniProt Q99720); test: Binding affinity to sigma receptor
Chain of Sigma non-opioid intracellular receptor 1 (Q99720 whole entry): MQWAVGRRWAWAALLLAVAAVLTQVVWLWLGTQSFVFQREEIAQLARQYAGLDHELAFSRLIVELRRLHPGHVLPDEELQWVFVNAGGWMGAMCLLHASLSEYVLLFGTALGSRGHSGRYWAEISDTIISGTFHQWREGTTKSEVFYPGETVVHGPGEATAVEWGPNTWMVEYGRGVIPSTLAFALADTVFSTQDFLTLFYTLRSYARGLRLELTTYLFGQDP

[10] = target: C-C chemokine receptor type 4 (Homo sapiens, UniProt P51679); test: Antagonist activity against human recombinant CCR4 expressed in CHO cells assessed as inhibition of human […]-stimulated calcium mobilization; type: functional, cell-based; procedure, shortened: as §1
Chain of C-C chemokine receptor type 4 (P51679 whole entry, looked up): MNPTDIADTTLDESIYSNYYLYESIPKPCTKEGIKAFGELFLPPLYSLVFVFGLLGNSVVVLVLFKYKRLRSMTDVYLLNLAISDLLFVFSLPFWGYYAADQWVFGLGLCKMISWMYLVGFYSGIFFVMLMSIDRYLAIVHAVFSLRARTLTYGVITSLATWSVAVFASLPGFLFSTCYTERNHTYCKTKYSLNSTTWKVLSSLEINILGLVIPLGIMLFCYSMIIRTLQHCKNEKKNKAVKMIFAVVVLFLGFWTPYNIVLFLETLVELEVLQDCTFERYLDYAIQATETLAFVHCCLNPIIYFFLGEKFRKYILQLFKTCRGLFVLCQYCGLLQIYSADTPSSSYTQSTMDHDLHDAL

Structure (SMILES) | IC50 [1] [µM] | IC50 [2] [µM] | IC50 [3] [µM] | IC50 [4] [µM] | IC50 [7] [µM] | IC50 [8] [µM] | IC50 [9] [µM] | IC50 [10] [µM] | IC50 [5] [µM] | Activity [6]
CCCN1C(=O)C(CC(C)C)NC(=O)C12CCN(Cc1ccc(Oc3ccccc3)cc1)CC2 (stereo unspecified) | 0.017 | 0.5 | > 30 | > 30 | > 30 | – | – | > 30 | > 30 | inactive
CC(C)C[C@@H]1NC(=O)C2(CCN(Cc3ccccc3)CC2)N(Cc2ccccc2)C1=O | – | 3.2 | > 30 | – | > 30 | – | – | > 30 | – | inactive
CCCCN1C(=O)C(CC(C)C)NC(=O)C12CCN(Cc1ccccc1)CC2 (stereo unspecified) | 0.56 | 0.9 | > 30 | > 10 | > 30 | – | – | > 30 | – | inactive
CCCCN1C(=O)C(CC(C)C)NC(=O)C12CCN(Cc1ccc3c(c1)OCCO3)CC2 (stereo unspecified) | 0.02 | 0.17 | > 10 | > 10 | > 10 | – | – | – | > 10 | inactive
CCCCN1C(=O)C(CC2CCCCC2)NC(=O)C12CCN(Cc1ccc(OC)cc1)CC2 (stereo unspecified) | 0.0045 | 0.12 | > 30 | > 30 | > 30 | – | – | – | > 30 | inactive
CCCCN1C(=O)C(CC(C)C)NC(=O)C12CCN(CCCCCCc1ccccc1)CC2 (stereo unspecified) | 0.038 | 0.27 | > 10 | > 10 | 6.7 | – | – | > 10 | > 10 | inactive
CCCCN1C(=O)C(CC2CCCCC2)NC(=O)C12CCN(Cc1ccc(Oc3ccccc3)cc1)CC2 (stereo unspecified) | 0.0061 | 0.17 | > 10 | > 10 | > 10 | – | – | – | > 10 | inactive

The next lines start with results.

IC50 [1] [µM] | IC50 [2] [µM] | IC50 [3] [µM] | IC50 [4] [µM] | IC50 [7] [µM] | IC50 [8] [µM] | IC50 [9] [µM] | IC50 [10] [µM] | Structure (SMILES) | IC50 [5] [µM] | Activity [6]
0.083 | 0.12 | > 10 | > 10 | > 10 | – | – | – | CCCCN1C(=O)C(CC(C)C)NC(=O)C12CCN(Cc1ccc(Oc3ccccc3)cc1)CC2 (stereo unspecified) | > 10 | inactive
0.0025 | 0.02 | > 10 | > 10 | > 10 | 2.07 | 0.183 | – | CCCCN1C(=O)C(CC2CCCCC2)NC(=O)C12CCN(Cc1ccc3c(c1)OCCO3)CC2 (stereo unspecified) | > 10 | inactive
0.011 | 0.05 | > 10 | > 10 | > 10 | – | – | – | C=CCOc1ccc(CN2CCC3(CC2)C(=O)NC(CC2CCCCC2)C(=O)N3CCCC)cc1 (stereo unspecified) | > 10 | inactive
– | 2 | > 10 | – | > 10 | – | – | > 10 | CCCN1C(=O)[C@H](CC(C)C)NC(=O)C12CCN(CCCCCCc1ccccc1)CC2 | – | inactive
0.61 | 0.3 | > 10 | > 10 | > 10 | – | – | > 10 | CCCN1C(=O)[C@H](CC2CCCCC2)NC(=O)C12CCN(CCCCCCc1ccccc1)CC2 | – | inactive
– | 3 | > 10 | – | > 10 | – | – | > 10 | CCCN1C(=O)[C@@H](CC(C)C)NC(=O)C12CCN(CCCCCCc1ccccc1)CC2 | – | inactive
0.86 | 0.27 | > 10 | > 10 | > 10 | – | – | > 10 | CCCN1C(=O)[C@@H](CC2CCCCC2)NC(=O)C12CCN(CCCCCCc1ccccc1)CC2 | – | inactive
– | 7.6 | > 30 | – | > 30 | – | – | > 30 | CC(C)C[C@H]1NC(=O)C2(CCN(Cc3ccccc3)CC2)N(Cc2ccccc2)C1=O | – | inactive
